Experiment [1] has as its system Cholesterol 24-hydroxylase (Homo sapiens), Q9Y6A2 [UNDEFINED MUTATION]. As to the kind of experiment: Binding affinity to recombinant human C-terminal 4His-tagged CYP46A1 delta(2 to 50) mutant expressed in Escherichia coli at 15 to 30 uM in absence of substrate by UV-spectrophotometric method. Summed up:
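Stopped-flow rapid-scanning spectrophotometry at 23 °C. Substrate-free CYP46A1 (4 μM, in 50 mM KPi pH 7.2 with 100 mM NaCl) was mixed with an equal volume of compound in the same buffer. Spectra were collected over 330–570 nm, and binding rates (kobserved) were fitted.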

Experiment [2] is filed under the species Homo sapiens. Put plainly: Activation of recombinant human C-terminal 4His-tagged CYP46A1 delta(2 to 50) K358L mutant expressed in Escherichia coli at 20 uM using cholesterol as substrate measured after 30 mins in presence of cytochrome P450 oxidoreductase by gas chromatography-mass spectrometry. Summed up:
(§1)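 Fixed 20 μM test compound (final, 2% methanol) with 0.5 μM purified Δ(2-50)CYP46A1 (wild type or mutant) and 1.0 μM rat P450 oxidoreductase. Buffer: 50 mM KPi pH 7.2, 100 mM NaCl, 40 μg/mL dilauroylphosphatidylcholine, 40 μM cholesterol, catalase, NADPH-regenerating system. Run 30 min at 37 °C. 24-Hydroxycholesterol measured by GC-MS against a deuterated internal standard. Fold activation over no-activator control; mean ± SD, three independent experiments.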

For experiment [3], the species on record is Homo sapiens. Put plainly: Activation of recombinant human C-terminal 4His-tagged CYP46A1 delta(2 to 50) K358A mutant expressed in Escherichia coli at 20 uM using cholesterol as substrate measured after 30 mins in presence of cytochrome P450 oxidoreductase by gas chromatography-mass spectrometry. The method, boiled down:
as §1

Experiment [4] concerns the target Cholesterol 24-hydroxylase (Homo sapiens, UniProt Q9Y6A2). Put plainly: Binding affinity to recombinant human C-terminal 4His-tagged CYP46A1 delta(2 to 50) mutant expressed in Escherichia coli in absence of substrate at 24 degC by stopped-flow spectrophotometric method.
For experiment [5], the species on record is Homo sapiens. Put plainly: Activation of recombinant human C-terminal 4His-tagged CYP46A1 delta(2 to 50) F405A mutant expressed in Escherichia coli at 20 uM using cholesterol as substrate measured after 30 mins in presence of cytochrome P450 oxidoreductase by gas chromatography-mass spectrometry. The method, boiled down: as §1
The species named for experiment [6] is Homo sapiens. As to the kind of experiment: Activation of recombinant human C-terminal 4His-tagged CYP46A1 delta(2 to 50) F416A mutant expressed in Escherichia coli at 20 uM using cholesterol as substrate measured after 30 mins in presence of cytochrome P450 oxidoreductase by gas chromatography-mass spectrometry. The method, boiled down: as §1
For experiment [7], the species on record is Homo sapiens. As to the kind of experiment: Activation of recombinant human C-terminal 4His-tagged CYP46A1 delta(2 to 50) Y427A mutant expressed in Escherichia coli at 20 uM using cholesterol as substrate measured after 30 mins in presence of cytochrome P450 oxidoreductase by gas chromatography-mass spectrometry. The method, boiled down:
as §1

For experiment [8], the species on record is Homo sapiens. As to the kind of experiment: Activation of recombinant human C-terminal 4His-tagged CYP46A1 delta(2 to 50) K358R mutant expressed in Escherichia coli at 20 uM using cholesterol as substrate measured after 30 mins in presence of cytochrome P450 oxidoreductase by gas chromatography-mass spectrometry. The method, boiled down: as §1
For experiment [9], the species on record is Homo sapiens. As to the kind of experiment: Activation of recombinant human C-terminal 4His-tagged CYP46A1 delta(2 to 50) R415A mutant expressed in Escherichia coli at 20 uM using cholesterol as substrate measured after 30 mins in presence of cytochrome P450 oxidoreductase by gas chromatography-mass spectrometry. Summed up:
as §1

Experiment [10] concerns Cholesterol 24-hydroxylase (Homo sapiens), Q9Y6A2 [UNDEFINED MUTATION]. Put plainly: Binding affinity to substrate bound recombinant human C-terminal 4His-tagged CYP46A1 delta(2 to 50) mutant expressed in Escherichia coli assessed as Koff rate of cholesterol by stopped-flow spectrophotometric method. The method, boiled down: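 Release rate was measured by stopped-flow chase at 23 °C. A prebound complex (4 μM CYP46A1 plus 4 μM cholesterol, 50 mM KPi pH 7.2, 100 mM NaCl) was mixed with excess clotrimazole (40 μM). The rise in Δ(A437−A416) was followed, and 8–12 traces were averaged and fitted. Values are mean ± SD of three independent experiments.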
Cholesterol 24-hydroxylase (Homo sapiens), Q9Y6A2 [UNDEFINED MUTATION], sequence (Q9Y6A2 whole entry, looked up, stated change not applied): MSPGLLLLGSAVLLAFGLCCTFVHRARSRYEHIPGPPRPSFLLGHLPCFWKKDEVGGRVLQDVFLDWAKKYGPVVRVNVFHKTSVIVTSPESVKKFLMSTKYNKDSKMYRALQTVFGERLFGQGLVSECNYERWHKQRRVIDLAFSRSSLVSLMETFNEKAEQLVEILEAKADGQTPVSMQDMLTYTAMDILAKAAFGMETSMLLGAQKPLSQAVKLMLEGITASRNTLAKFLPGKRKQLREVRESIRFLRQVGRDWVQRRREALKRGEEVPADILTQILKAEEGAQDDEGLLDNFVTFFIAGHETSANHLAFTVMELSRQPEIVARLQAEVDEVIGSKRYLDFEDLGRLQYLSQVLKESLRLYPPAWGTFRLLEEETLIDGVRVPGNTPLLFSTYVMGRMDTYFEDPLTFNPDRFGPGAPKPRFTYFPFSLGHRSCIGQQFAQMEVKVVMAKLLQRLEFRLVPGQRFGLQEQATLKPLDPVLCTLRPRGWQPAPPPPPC

The test system is the same in experiment [11]. As to the kind of experiment: Binding affinity to recombinant human C-terminal 4His-tagged CYP46A1 delta(2 to 50) mutant expressed in Escherichia coli at 2 uM in presence of substrate by UV-spectrophotometric method. The method, boiled down:
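Stopped-flow rapid-scanning spectrophotometry at 23 °C in 50 mM KPi pH 7.2 with 100 mM NaCl. A premixed 4 μM CYP46A1·4 μM cholesterol complex was mixed with compound, and spectral changes were followed over 330–570 nm.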

The species named for experiment [12] is Homo sapiens. As to the kind of experiment: Activation of recombinant human C-terminal 4His-tagged CYP46A1 delta(2 to 50) Y427F mutant expressed in Escherichia coli at 20 uM using cholesterol as substrate measured after 30 mins in presence of cytochrome P450 oxidoreductase by gas chromatography-mass spectrometry. Summed up:
as §1

Experiment [13] relates to Cholesterol 24-hydroxylase (Homo sapiens), Q9Y6A2 [UNDEFINED MUTATION]. As to the kind of experiment: Activation of recombinant human C-terminal 4His-tagged CYP46A1 delta(2 to 50) mutant expressed in Escherichia coli at 20 uM using cholesterol as substrate measured after 30 mins in presence of cytochrome P450 oxidoreductase and L-Glu by gas chromatography-mass spectrometry relative to control. The method, boiled down: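 Co-incubation of 100 μM L-Glu with 20 μM test compound, 0.5 μM Δ(2-50)CYP46A1 and 1.0 μM P450 oxidoreductase. Buffer: 50 mM KPi pH 7.2, 100 mM NaCl, phospholipid, 40 μM cholesterol, NADPH-regenerating system. Run 30 min at 37 °C. 24-Hydroxycholesterol measured by GC-MS with a deuterated internal standard. Fold activation relative to control; mean ± SD of three experiments.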

For experiment [14] the test system is unchanged. Put plainly: Binding affinity to substrate free recombinant human C-terminal 4His-tagged CYP46A1 delta(2 to 50) mutant expressed in Escherichia coli assessed as Kon rate of cholesterol by stopped-flow spectrophotometric method.
Experiment [15] shares this test system. As to the kind of experiment: Activation of recombinant human C-terminal 4His-tagged CYP46A1 delta(2 to 50) mutant expressed in Escherichia coli at 20 uM using cholesterol as substrate measured after 30 mins in presence of cytochrome P450 oxidoreductase by gas chromatography-mass spectrometry relative to control. Summed up: as §1

This is an account of results in ChEMBL document CHEMBL4613214, “In Vitro Activation of Cytochrome P450 46A1 (CYP46A1) by Efavirenz-Related Compounds” (J Med Chem, 2020).

pKd: −log10 of the molar value. Activity calls are given as the source filed them. No cut-off for these calls is given here.

Cholesterol 24-hydroxylase, sequence (Q9Y6A2 whole entry, looked up, stated change not applied): as above

What is called pKd is the negative decadic logarithm of the Kd, by convention in mol/L. As to `O=C1Nc2c(O)cc(Cl)cc2C(C#CC2(O)CC2)(C(F)(F)F)O1` (racemic), the result in experiment [1], in experiment [5], in experiment [9] and in experiment [11] was inactive. In addition, the result in experiment [2], in [3], in [6], in experiment [7], in experiment [8] and in experiment [12] was Active. Besides, in experiment [4], the pKd is 5.30. For the same compound, the K in experiment [10] came out at 3.6 s⁻¹; in [14], 0.7 ×10⁶ /M/s. Further, the results for the fold change (FC) in [13] and in experiment [15] were 4.8 and 6.1, respectively.
